First the molecules themselves.
B1: Osa-1-4 twister ribozyme (parent)
chain: CCGCCUAACACUGCCAAUGCCGGUCCCAAGCCCGGAUAAAAGUGGAGGGGGCGG

The variants in the data set derive from B1. Nature of the data set: self-cleavage, relative activity (ratio to wild type); higher = more cleavage; co-transcriptional. The method in brief: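 The 48 positions downstream of the cleavage site in a 54-nucleotide Oryza sativa twister ribozyme template were synthesised at 97 % wild-type base and 1 % of each other base. The template was transcribed in vitro at 37 °C for 2 h, with self-cleavage allowed during transcription. Reads with or without upstream sequence after deep sequencing marked cleavage status, and relative activity is fraction cleaved normalised to wild type.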
With A16U C14G, the self-cleavage is 0.11.
In the case of A16U C14U it was 0.3; in that of A16U C14A, 0.05; in that of A16G A8G, 0.76.
With A16G A8U, the self-cleavage is 0.5.
As for A16G A8C, the self-cleavage came to 0.09.
With A16U G42U the figure was 0.73; with A16U G42C, 0.33; with A16U G42A, 0.8.
For A16G G30U, the self-cleavage was found to be 0.04.
Take A16G G30C: the self-cleavage was determined as 0.05.
With A16G G30A the figure was 0.04; with A16G C27G, 0.15; with A16G C27A, 0.38.
As for A16G C27U, the self-cleavage amounted to 0.37.
In the case of A16U G45U it was 0.1.
In the case of A16U G45C, the self-cleavage was 0.04.
For A16U G45A, the self-cleavage is 0.36.
For A16G A41C, the self-cleavage worked out at 0.99.
Regarding A16G A41G, the self-cleavage worked out at 0.74.
For the variant A16G A41U, the self-cleavage was 1.05.
In the case of A17C A40C it was 0.06; in that of A17C A40G, 0.28; in that of A17C A40U, 0.16.
Take A16U C27A: the self-cleavage came out at 0.2.
In the case of A16U C27G, the self-cleavage worked out at 0.06.
In the case of A16U C27U it was 0.17.
As to A16G C25A, the self-cleavage was 0.24.
Take A16G C25G: the self-cleavage is 0.16.
With A16G C25U the figure was 0.94.
A16U A7G: the self-cleavage came out at 0.27.
Consider A16U A7C, for which the self-cleavage stood at 0.04.
A16U A7U: the self-cleavage is 0.06.
For A17C C31A, the self-cleavage amounted to 0.03.
Consider A16U C33A, for which the self-cleavage worked out at 0.11.
In the case of A16U C33U it was 0.71; in that of A16U C33G, 0.04.
With A16G G19U the figure was 0.57; with A16G G19A, 0.98; with A16G G19C, 0.4.
As to A16G G45A, the self-cleavage amounted to 0.55.
In the case of A16G G45U it was 0.19.
In the case of A16G G45C it was 0.08; in that of A16U A41G, 0.36; in that of A16U A41C, 0.93.
In the case of A16U A41U it was 0.97; in that of A16U G44C, 0.91.
For the variant A16U G44A, the self-cleavage came to 0.94.
Consider A16U G44U, for which the self-cleavage is 0.92.
Turning to A17C A7G, the self-cleavage was found to be 0.1.
Take A17C A7C: the self-cleavage came to 0.08.
As to A17C A7U, the self-cleavage turned out to be 0.06.
Take A16G C9A: the self-cleavage turned out to be 0.59.
With A16G C9G the figure was 0.92; with A16G C9U, 0.84; with A16U C20G, 0.15.
In the case of A16U C20U it was 0.89.
A16U C20A: the self-cleavage came out at 0.69.
For the variant A16G G35C, the self-cleavage was 0.8.
Take A16G G35A: the self-cleavage came to 0.87.
With A16G G35U the figure was 0.93; with A16G C11G, 0.65.
With A16G C11U the figure was 0.95; with A16G C11A, 0.85.
With A16G U12C the figure was 0.53; with A16G U12A, 0.97.
A16G U12G: the self-cleavage was 0.55.
In the case of A17C A41U it was 0.81; in that of A17C A41C, 0.68.
With A17C A41G the figure was 0.68; with A16U A28C, 0.91; with A16U A28U, 0.87.
With A16U A28G the figure was 0.24; with A16U U18G, 0.66; with A16U U18C, 0.87.
For the variant A16U U18A, the self-cleavage was 0.89.
Regarding A16G C15U, the self-cleavage turned out to be 0.45.
In the case of A16G C15G it was 0.78; in that of A16G C15A, 0.61.
In the case of A16U A38G it was 0.94.
A16U A38U: the self-cleavage was 1.05.
For A16U A38C, the self-cleavage came to 1.
With A16G A46U the figure was 0.11; with A16G A46G, 0.1; with A16G A46C, 0.15.
With A16U G49U the figure was 0.11; with A16U G49C, 0.06.
A16U G49A: the self-cleavage was determined as 0.11.
With A16U G50C the figure was 0.95; with A16U G50U, 0.94; with A16U G50A, 0.67.
In the case of A16G G42A it was 0.86.
Regarding A16G G42C, the self-cleavage turned out to be 0.62.
With A16G G42U the figure was 0.57.
In the case of A16U C52U it was 0.92.
With A16U C52A the figure was 0.97; with A16U C52G, 0.92; with A16U C32G, 0.11.
On to A16U C32A, for which the self-cleavage was 0.08.
With A16U C32U the figure was 0.13; with A16G C14A, 0.15; with A16G C14U, 0.64.
As to A16G C14G, the self-cleavage is 0.53.
Consider A16U C15A, for which the self-cleavage is 0.35.
With A16U C15G the figure was 0.31; with A16U C15U, 0.18; with A16G G49C, 0.08.
Take A16G G49A: the self-cleavage came to 0.27.
As for A16G G49U, the self-cleavage amounted to 0.3.
In the case of A16G U43G, the self-cleavage was 0.62.
A16G U43C: the self-cleavage is 0.53.
With A16G U43A the figure was 0.89; with A16G A36C, 0.86; with A16G A36G, 1.01.
With A16G A36U the figure was 1.06; with A16G A38C, 0.98.
As to A16G A38U, the self-cleavage turned out to be 1.05.
On to A16G A38G, for which the self-cleavage worked out at 0.97.
Turning to A16U G30C, the self-cleavage stood at 0.04.
For A16U G30A, the self-cleavage amounted to 0.03.
With A16U G30U the figure was 0.03; with A16G A40C, 0.11.
Turning to A16G A40U, the self-cleavage is 0.88.
With A16G A40G the figure was 0.77; with A16G C20A, 0.86.
In the case of A16G C20G it was 0.19; in that of A16G C20U, 0.99.
As for A16U A36C, the self-cleavage was determined as 0.6.
In the case of A16U A36G it was 0.97; in that of A16U A36U, 1.01; in that of A17C C21U, 0.69.
Regarding A17C C21A, the self-cleavage turned out to be 0.15.
With A17C C21G the figure was 0.05; with A16G G50U, 1.02.
With A16G G50A, the self-cleavage was 0.77.
As for A16G G50C, the self-cleavage was found to be 0.95.
In the case of A16U U12G, the self-cleavage is 0.16.
Consider A16U U12A, for which the self-cleavage stood at 0.92.
With A16U U12C, the self-cleavage worked out at 0.47.
In the case of A17C A38G it was 0.78.
A17C A38U: the self-cleavage came out at 0.66.
As to A17C A38C, the self-cleavage was 0.71.
As for A17C A28C, the self-cleavage stood at 0.6.
With A17C A28U the figure was 0.29; with A17C A28G, 0.05; with A16U C21G, 0.05.
For A16U C21U, the self-cleavage came out at 0.95.
Consider A16U C21A, for which the self-cleavage came out at 0.66.
Take A17C A8G: the self-cleavage amounted to 0.12.
With A17C A8C, the self-cleavage is 0.08.
On to A17C A8U, for which the self-cleavage worked out at 0.06.
In the case of A16U G34C it was 0.51; in that of A16U G34A, 0.73.
With A16U G34U the figure was 0.67; with A16G G53U, 0.71; with A16G G53C, 0.16.
With A16G G53A the figure was 0.91; with A16U C9A, 0.42.
On to A16U C9G, for which the self-cleavage was 0.91.
With A16U C9U the figure was 0.62; with A16G G47A, 0.6.
With A16G G47U the figure was 0.49; with A16G G47C, 0.2; with A16U G22C, 0.11.
A16U G22U: the self-cleavage is 0.84.
Regarding A16U G22A, the self-cleavage came to 0.99.
For A16U G47U, the self-cleavage stood at 0.2.

(Values after the RNAGym collection of RNA variant scans (doi:10.1002/anie.201605470).)
